Laboratory results taken from ChEMBL document CHEMBL4265908, “Structure-activity and structure-property relationships of novel Nrf2 activators with a 1,2,4-oxadiazole core and their therapeutic effects on acetaminophen (APAP)-induced acute liver injury” (Eur J Med Chem, 2018).
≈ marks a conversion by molar mass, not a printed value.

Columns and labels:
[1] = target: T1, Nuclear factor erythroid 2-related factor 2 (Homo sapiens) (UniProt Q16236); assay: Activation of Nrf2 in human HepG2-ARE-C8 cells assessed as induction of ARE-mediated luciferase activity at 0.01 uM after 24 hrs by luciferase reporter gene assay relative to control; type: cell-based
T1 sequence (whole entry): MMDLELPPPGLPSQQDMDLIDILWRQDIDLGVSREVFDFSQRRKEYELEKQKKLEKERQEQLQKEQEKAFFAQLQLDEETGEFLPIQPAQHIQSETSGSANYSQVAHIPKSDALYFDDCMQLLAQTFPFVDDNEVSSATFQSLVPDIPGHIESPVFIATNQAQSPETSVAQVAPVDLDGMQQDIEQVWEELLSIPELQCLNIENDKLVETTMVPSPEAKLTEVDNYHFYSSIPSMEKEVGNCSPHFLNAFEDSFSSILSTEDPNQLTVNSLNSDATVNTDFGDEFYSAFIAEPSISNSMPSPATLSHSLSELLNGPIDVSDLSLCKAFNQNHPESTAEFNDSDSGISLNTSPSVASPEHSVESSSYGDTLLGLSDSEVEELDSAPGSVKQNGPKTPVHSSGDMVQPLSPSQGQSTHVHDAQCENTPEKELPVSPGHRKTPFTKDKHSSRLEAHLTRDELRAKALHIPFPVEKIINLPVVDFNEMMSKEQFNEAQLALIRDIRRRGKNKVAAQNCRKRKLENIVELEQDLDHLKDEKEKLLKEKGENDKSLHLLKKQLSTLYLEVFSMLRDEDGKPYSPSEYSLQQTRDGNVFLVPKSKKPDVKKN
In short: (§1)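 HepG2-ARE-C8 cells stably carrying ARE-luciferase, grown in DMEM with 10% FBS at 37 °C and 5% CO2. Seeded at 5 × 10^4 cells/well, left overnight, then given compound diluted from a 10 mM DMSO stock for 24 h. Cells lysed and luciferase read as RLU. Inductivity = (RLUtest − RLUblank)/(RLUcontrol − RLUblank), with DMSO as control. Mean ± SEM of three experiments.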

HepG2 = assay: Cytotoxicity against human HepG2 cells at 80 uM after 24 hrs by MTT assay; type: cell-based; settings: hepg2, 24 h
[2] = target: T1, Nuclear factor erythroid 2-related factor 2 (Homo sapiens); assay: Activation of Nrf2 in human HepG2-ARE-C8 cells assessed as induction of ARE-mediated luciferase activity at 0.1 uM after 24 hrs by luciferase reporter gene assay relative to control; type: cell-based; in short: as §1
[3] = target: T1, Nuclear factor erythroid 2-related factor 2 (Homo sapiens); assay: Activation of Nrf2 in human HepG2-ARE-C8 cells assessed as induction of ARE-mediated luciferase activity at 1 uM after 24 hrs by luciferase reporter gene assay relative to control; type: cell-based; in short: as §1
[4] = target: T1, Nuclear factor erythroid 2-related factor 2 (Homo sapiens); assay: Activation of Nrf2 in human HepG2-ARE-C8 cells assessed as induction of ARE-mediated luciferase activity at 20 uM after 24 hrs by luciferase reporter gene assay relative to control; type: cell-based; in short: as §1
[5] = target: T1, Nuclear factor erythroid 2-related factor 2 (Homo sapiens); assay: Activation of Nrf2 in human HepG2-ARE-C8 cells assessed as induction of ARE-mediated luciferase activity at 40 uM after 24 hrs by luciferase reporter gene assay relative to control; type: cell-based; in short: as §1
[6] = target: T1, Nuclear factor erythroid 2-related factor 2 (Homo sapiens); assay: Activation of Nrf2 in human HepG2-ARE-C8 cells assessed as induction of ARE-mediated luciferase activity at 80 uM after 24 hrs by luciferase reporter gene assay relative to control; type: cell-based; in short: as §1
[7] = Lipophilicity, log D of the compound at pH 7.4 by potentiometric titration method; type: physicochemical; settings: buffer
In short: (§2)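 Intrinsic aqueous solubility and logD at pH 7.4 determined by Avdeef-Bucher potentiometric titration on a pION Gemini Profiler.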

[8] = Intrinsic aqueous solubility of the compound by potentiometric titration method; type: physicochemical; in short: as §2

Row | Activity [1] | Activity [2] | Activity [3] | Activity [4] | Activity [5] | Activity [6] | logD [7] | solubility [8] [µM] | SMILES | Activity (HepG2)
1 | 1.63 | 1.87 | 5.35 | 14.2 | 15.2 | 16.4 | 3.91 | 86 (≈ 24.8 µg/mL) | COc1cccc(-c2noc(-c3ccc(F)c(F)c3)n2)c1 | Non-Toxic
2 | 1.01 | 2.65 | 4.18 | 12.1 | 21.6 | 25.1 | – | – | Fc1ccc(-c2nc(-c3ccc4nc[nH]c4c3)no2)c(Br)c1 | Non-Toxic
3 | 0.65 | 0.83 | 1.05 | 1.31 | 1.32 | 2.55 | – | – | Fc1ccc(-c2nc(-c3ccccn3)no2)cc1F | Non-Toxic
4 | 0.96 | 1.97 | 2.17 | 2.95 | 5.79 | 6.35 | – | – | Fc1ccc(-c2noc(-c3ccc(F)c(F)c3)n2)nc1 | Non-Toxic
5 | 1.04 | 3.88 | 3.22 | 7.53 | 9.59 | 12.5 | – | – | Fc1ccc(-c2nc(-c3ccc4nc[nH]c4c3)no2)cc1Cl | –
6 | 1.55 | 1.86 | 2.15 | 3.95 | 4.36 | 7.92 | – | – | Fc1cc(F)c(-c2nc(-c3ccc4nc[nH]c4c3)no2)cc1F | Non-Toxic
7 | 1.74 | 3.23 | 4.78 | 12.8 | 13.2 | 19.1 | – | – | Clc1cccc(-c2nc(-c3ccc4nc[nH]c4c3)no2)c1 | Non-Toxic
8 | 1.42 | 1.36 | 1.73 | 1.73 | 2.68 | 2.56 | – | – | Fc1ccc(-c2noc(-c3ccc(F)c(F)c3)n2)cc1F | Non-Toxic
9 | 2.85 | 3.06 | 3.85 | 7.65 | 8.29 | 9.95 | – | – | Fc1ccc(-c2nc(-c3ccc(Cl)cc3)no2)cc1F | Non-Toxic
10 | 0.58 | 1.16 | 1.76 | 1.98 | 2.63 | 3.63 | – | – | Fc1ccc(-c2nc(-c3ccccc3Br)no2)cc1F | Non-Toxic
11 | 0.92 | 1.81 | 2.05 | 2.76 | 3.45 | 5.46 | – | – | Fc1cccc(-c2noc(-c3ccc(F)c(F)c3)n2)c1 | Non-Toxic
12 | 3.85 | 3.96 | 4.25 | 4.85 | 5.91 | 6.95 | – | – | Fc1ccc(-c2nc(-c3ccccc3F)no2)cc1F | Non-Toxic
13 | 2.01 | 4.51 | 12 | 12.7 | 15 | 19.1 | – | – | Fc1ccccc1-c1nc(-c2ccc3nc[nH]c3c2)no1 | Non-Toxic
14 | 0.92 | 1.06 | 1.07 | 2.05 | 2.95 | 5.82 | – | – | Fc1ccc(-c2nc(-c3ncccn3)no2)cc1F | Non-Toxic
15 | 1.21 | 2.69 | 4.49 | 8.83 | 12.4 | 14.1 | – | – | Fc1cccc(-c2nc(-c3ccc4nc[nH]c4c3)no2)c1 | Non-Toxic
16 | 1.87 | 1.91 | 2.15 | 3.45 | 3.55 | 4.45 | – | – | COc1cc(OC)cc(-c2noc(-c3ccc(F)c(F)c3)n2)c1 | Non-Toxic
17 | 2.31 | 4.15 | 5.24 | 16.9 | 20.2 | 21.9 | – | – | Fc1ccc(F)c(-c2nc(-c3ccc4nc[nH]c4c3)no2)c1 | Non-Toxic

Row | Activity [1] | Activity [2] | Activity [3] | Activity [4] | Activity [5] | Activity [6] | logD [7] | solubility [8] [µM] | SMILES | Activity (HepG2)
18 | 0.68 | 2.98 | 4.22 | 11.8 | 14.7 | 18.3 | – | – | Fc1ccc(-c2nc(-c3ccc4nc[nH]c4c3)no2)c(Cl)c1 | Non-Toxic
19 | 1.13 | 1.43 | 1.95 | 1.81 | 2.83 | 3.35 | – | – | Fc1ccc(-c2nc(-c3cnccn3)no2)cc1F | Non-Toxic
20 | 0.83 | 1.88 | 2.01 | 2.36 | 3.77 | 4.02 | – | – | Fc1ccc(-c2nc(-c3cccc4[nH]ccc34)no2)cc1F | Non-Toxic
21 | 1.68 | 1.36 | 1.89 | 3.46 | 3.92 | 4.84 | – | – | Fc1ccc(-c2nc(-c3ccc4nc[nH]c4c3)no2)cc1Br | Non-Toxic
22 | 0.22 | 0.25 | 0.87 | 13.4 | 3.44 | 2.75 | – | – | Brc1ccc(-c2nc(-c3ccc4nc[nH]c4c3)no2)cc1 | Non-Toxic
23 | 1.76 | 2.12 | 2.05 | 3.75 | 5.68 | 6.93 | – | – | Fc1ccc(-c2noc(-c3ccc(F)c(F)c3)n2)cc1 | Non-Toxic
24 | 1.45 | 1.71 | 2.02 | 3.15 | 3.15 | 4.15 | – | – | Fc1ccc(-c2nc(-c3cccnc3)no2)cc1F | Non-Toxic
25 | 1.16 | 1.27 | 1.52 | 1.96 | 1.96 | 3.57 | – | – | Fc1ccc(-c2nc(-c3ccc4ccccc4c3)no2)cc1F | Non-Toxic
26 | 1.08 | 1.62 | 1.07 | 1.29 | 1.72 | 2.88 | – | – | Fc1ccc(-c2nc(-c3ccncc3)no2)cc1F | Non-Toxic
27 | 1.77 | 2.22 | 3.7 | 4.55 | 10.7 | 16.5 | – | – | Fc1cccc(-c2nc(-c3ccc4nc[nH]c4c3)no2)c1F | Non-Toxic
28 | – | – | – | – | – | – | – | – | Fc1ccc(-c2nc(-c3ccc4[nH]cnc4c3)no2)cc1Cl | Non-Toxic
29 | 0.33 | 0.72 | 1.64 | 15.5 | 18.5 | 14.1 | – | – | Clc1ccc(-c2nc(-c3ccc4nc[nH]c4c3)no2)cc1 | Non-Toxic
30 | 1.62 | 2.17 | 2.48 | 4.58 | 7.34 | 8.36 | – | – | Fc1ccc(-c2nc(-c3ccc4nc[nH]c4c3)no2)c(F)c1 | Non-Toxic
31 | 1.94 | 1.18 | 1.26 | 3.35 | 5.14 | 7.61 | – | – | Fc1cc(F)c(-c2nc(-c3ccc4nc[nH]c4c3)no2)cc1Cl | Non-Toxic
32 | 1.25 | 2.03 | 2.04 | 2.61 | 3.78 | 5.01 | – | – | CC(=O)c1ccc(-c2noc(-c3ccc(F)c(F)c3)n2)cc1 | Non-Toxic
33 | 1.15 | 1.25 | 1.56 | 1.75 | 2.52 | 2.95 | – | – | Fc1ccc(-c2nc(-c3ncccc3F)no2)cc1F | Non-Toxic
